Calls of active or inactive are those of the source.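 Rule for the calls: active = compounds whose response rose with dose, given a half-maximal potency and peak effect versus acetylcholine; inactive = the rest.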
Molecular target: Muscarinic acetylcholine receptor M1 (Homo sapiens) (UniProt P11229)
Assay: potentiation of ACh at human M1 – CHO cells, calcium fluorescence, counter-screen for M4 PAM project, dose response (AID 588744)
Settings: CHO hM1 calcium mobilization, Fluo-4 fluorescence
Method in brief: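 assay system = Fluo-4-loaded CHO cells expressing human M1 muscarinic receptor | probe or stimulus = acetylcholine at EC20, then acetylcholine at EC80 | timing = 144 s compound preincubation, EC80 ACh 86 s after EC20, 37 °C | signal = Fluo-4 calcium fluorescence | controls = maximal acetylcholine response at 1 mM as normalization reference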

Sequence of Muscarinic acetylcholine receptor M1 (Homo sapiens) (P11229 whole entry, looked up): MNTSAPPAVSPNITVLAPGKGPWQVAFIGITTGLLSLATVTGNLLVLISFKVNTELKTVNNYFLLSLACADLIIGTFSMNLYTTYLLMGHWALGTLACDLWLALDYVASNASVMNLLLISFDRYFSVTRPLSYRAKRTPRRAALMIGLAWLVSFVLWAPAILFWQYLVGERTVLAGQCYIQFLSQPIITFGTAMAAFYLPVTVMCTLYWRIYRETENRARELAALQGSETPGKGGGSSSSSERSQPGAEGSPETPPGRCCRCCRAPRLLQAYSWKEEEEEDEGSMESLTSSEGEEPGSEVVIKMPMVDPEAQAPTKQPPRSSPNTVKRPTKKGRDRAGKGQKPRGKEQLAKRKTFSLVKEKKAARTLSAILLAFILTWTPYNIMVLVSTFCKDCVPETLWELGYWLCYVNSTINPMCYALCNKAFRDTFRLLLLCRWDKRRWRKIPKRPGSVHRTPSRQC

Cc1nc2sc(C(=O)NCCc3ccncc3)c(N)c2c(C)c1Cl
% ACh max response (at 30 µM (top of the series)): inactive

Cc1nc2sc(C(=O)NC3CC3)c(N)c2c(C)c1Cl
EC50: 969 nM

Cc1nc2sc(C(=O)NCc3cccnc3)c(N)c2c(C)c1Cl
% ACh max response (at 45.3 µM (top of the series)): inactive

Cc1nc2sc(C(=O)NCc3ccncn3)c(N)c2c(C)c1Cl
% ACh max response (at 30 µM (top of the series)): inactive

Cc1nc2sc(C(=O)NCc3nccs3)c(N)c2c(C)c1Cl
% ACh max response (at 30 µM (top of the series)): inactive

Cc1nc2sc(C(=O)NCc3ccncc3)c(N)c2c(C)c1Cl
% ACh max response (at 45.3 µM (top of the series)): inactive

Cc1nc2sc(C(=O)NCc3ccc4c(c3)OCO4)c(N)c2c(C)c1Cl
% ACh max response (at 36.8 µM (top of the series)): inactive

Cc1nc2sc(C(=O)NCc3ccccc3)c(N)c2c(C)c1Cl
% ACh max response (at 37.4 µM (top of the series)): inactive

Cc1nc2sc(C(=O)NCc3cccc(F)c3F)c(N)c2c(C)c1Cl
% ACh max response (at 30 µM (top of the series)): inactive

— PubChem BioAssay AID588744 (Vanderbilt Specialized Chemistry Center, 2011)
